In publication PMC7658073 (Clinical Pharmacokinetics, 2020):

Tests used:
OAT1 = molecular target: T1, OAT1 (Homo sapiens, UniProt Q4U2R8); experiment: Inhibitory potency towards OAT1; format: in vitro ADME
T1 sequence (Q4U2R8 1-563): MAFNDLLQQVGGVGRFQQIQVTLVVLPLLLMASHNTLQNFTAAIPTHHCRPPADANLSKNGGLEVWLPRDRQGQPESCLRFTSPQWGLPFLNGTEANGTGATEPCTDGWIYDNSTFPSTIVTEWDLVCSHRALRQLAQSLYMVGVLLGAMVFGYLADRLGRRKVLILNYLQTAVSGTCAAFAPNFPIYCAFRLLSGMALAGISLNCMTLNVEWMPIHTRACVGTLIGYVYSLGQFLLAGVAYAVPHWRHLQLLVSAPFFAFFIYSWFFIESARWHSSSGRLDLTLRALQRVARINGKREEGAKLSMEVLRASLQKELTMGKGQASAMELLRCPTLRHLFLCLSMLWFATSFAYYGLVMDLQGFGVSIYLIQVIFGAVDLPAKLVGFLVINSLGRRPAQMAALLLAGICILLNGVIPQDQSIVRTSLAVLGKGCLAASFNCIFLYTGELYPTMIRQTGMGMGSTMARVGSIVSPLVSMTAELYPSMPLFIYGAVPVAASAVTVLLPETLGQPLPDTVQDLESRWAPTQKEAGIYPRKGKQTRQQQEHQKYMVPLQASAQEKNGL

[1] = All phase I studies in healthy volunteers; format: in vivo, human
Summary of the method: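 Healthy male volunteers, excluding regular medication, interacting foods/beverages or supplements, and non-adherence to smoking rules. All study drugs given orally. Tolerability recorded as treatment-emergent adverse events. Non-compartmental PK: AUC0–∞ by linear-log trapezoid plus extrapolation from the terminal log-linear slope; Cmax and trough read directly. Log-transformed parameters compared by ANOVA to give geometric mean ratios with 90% CIs.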

MATE2K = MATE2K (Homo sapiens, UniProt Q86VL8); experiment: Inhibitory potency towards MATE2K; format: in vitro ADME
[2] = Phase I DDI study with ketoconazole; format: in vivo, human
Summary of the method: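 Randomized, open-label, two-fold crossover in healthy men. Ketoconazole 200 mg BID orally for 3 days, given before and with a single oral 1.25 mg dose of test compound, fed, versus test compound alone.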

OATP1B3 = molecular target: T2, OATP1B3 (Homo sapiens, UniProt Q9NPD5); experiment: Inhibitory potency towards OATP1B3; format: in vitro ADME
T2 sequence (Q9NPD5 1-702): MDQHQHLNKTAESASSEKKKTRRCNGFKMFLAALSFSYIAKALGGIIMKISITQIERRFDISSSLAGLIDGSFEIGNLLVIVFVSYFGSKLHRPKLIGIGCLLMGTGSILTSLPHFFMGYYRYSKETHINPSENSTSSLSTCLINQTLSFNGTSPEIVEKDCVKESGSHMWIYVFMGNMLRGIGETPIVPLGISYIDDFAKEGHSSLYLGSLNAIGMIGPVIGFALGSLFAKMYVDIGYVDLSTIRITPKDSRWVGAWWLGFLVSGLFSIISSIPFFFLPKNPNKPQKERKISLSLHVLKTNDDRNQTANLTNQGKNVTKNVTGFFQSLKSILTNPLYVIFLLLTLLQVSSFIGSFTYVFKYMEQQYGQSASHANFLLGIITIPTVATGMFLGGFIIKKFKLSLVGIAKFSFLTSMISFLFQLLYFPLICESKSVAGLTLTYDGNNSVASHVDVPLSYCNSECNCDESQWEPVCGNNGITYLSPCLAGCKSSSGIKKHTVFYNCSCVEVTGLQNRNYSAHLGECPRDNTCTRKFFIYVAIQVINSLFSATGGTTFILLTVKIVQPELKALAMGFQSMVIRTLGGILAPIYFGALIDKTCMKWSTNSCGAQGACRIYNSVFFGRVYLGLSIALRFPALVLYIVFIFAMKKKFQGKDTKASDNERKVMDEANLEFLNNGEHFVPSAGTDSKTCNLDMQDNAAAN

[3] = molecular target: T3, organic cation transporter 1 (Homo sapiens, UniProt O15245); experiment: Inhibitory potency towards OCT1; format: in vitro ADME
T3 sequence (O15245 1-554): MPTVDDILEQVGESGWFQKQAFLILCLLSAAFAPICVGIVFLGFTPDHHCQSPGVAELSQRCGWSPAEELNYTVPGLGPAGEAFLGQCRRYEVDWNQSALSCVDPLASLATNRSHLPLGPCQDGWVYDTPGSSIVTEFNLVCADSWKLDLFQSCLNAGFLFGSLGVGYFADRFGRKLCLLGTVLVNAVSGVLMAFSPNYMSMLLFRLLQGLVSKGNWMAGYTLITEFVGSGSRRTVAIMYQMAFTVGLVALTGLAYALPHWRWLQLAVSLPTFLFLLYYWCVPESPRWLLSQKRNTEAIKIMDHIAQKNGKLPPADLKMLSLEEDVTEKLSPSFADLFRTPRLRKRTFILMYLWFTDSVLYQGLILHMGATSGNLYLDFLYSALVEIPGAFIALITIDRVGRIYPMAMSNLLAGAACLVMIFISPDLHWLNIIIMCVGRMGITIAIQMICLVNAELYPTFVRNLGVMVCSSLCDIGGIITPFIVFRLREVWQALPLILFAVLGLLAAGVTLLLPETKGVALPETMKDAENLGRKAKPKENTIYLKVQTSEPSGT

CYP1A2 = experiment: CYP induction in cultured human hepatocytes: CYP1A2; format: in vitro ADME; settings: three donors, up to 10,000 μg/L (23.5 µM)
[4] = with ketoconazole 200 mg BID vs vericiguat 1.25 mg SD alone, fed

Sequence of MATE2K (Q86VL8 1-566 isoform Q86VL8-3): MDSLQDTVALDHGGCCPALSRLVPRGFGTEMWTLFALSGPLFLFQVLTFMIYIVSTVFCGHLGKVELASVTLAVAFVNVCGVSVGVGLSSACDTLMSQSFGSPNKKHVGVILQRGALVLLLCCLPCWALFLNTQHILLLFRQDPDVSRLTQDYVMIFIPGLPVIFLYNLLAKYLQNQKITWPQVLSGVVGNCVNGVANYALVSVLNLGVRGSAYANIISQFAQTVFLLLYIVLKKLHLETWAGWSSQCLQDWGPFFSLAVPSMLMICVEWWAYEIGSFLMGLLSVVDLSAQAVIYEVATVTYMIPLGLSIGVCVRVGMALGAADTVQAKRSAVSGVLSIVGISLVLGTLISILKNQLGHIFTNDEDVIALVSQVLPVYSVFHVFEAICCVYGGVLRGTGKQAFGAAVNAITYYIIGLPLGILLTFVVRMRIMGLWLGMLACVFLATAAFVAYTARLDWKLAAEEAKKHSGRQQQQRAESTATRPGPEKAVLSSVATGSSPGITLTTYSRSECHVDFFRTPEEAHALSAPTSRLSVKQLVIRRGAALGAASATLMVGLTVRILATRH

COC(=O)Nc1c(N)nc(-c2nn(Cc3ccccc3F)c3ncc(F)cc23)nc1N [Vericiguat]
IC50 (OAT1): > 5 µM
Changes in vericiguat exposure in the phase I DDI studies ([1]; all ten DDI studies): ≤ 30%
Tolerability ([1]; healthy volunteers, all phase I studies): generally well tolerated
IC50 (MATE2K): > 10 µM
Increase in vericiguat exposure (AUC) ([2]; co-administration with ketoconazole 200 mg twice daily): 13%
AUC of vericiguat, point estimate of treatment ratio [2, 4]: 1.126
Cmax of vericiguat, point estimate of treatment ratio [2, 4]: 1.109
IC50 (OATP1B3): ~30 µM
IC50 [3]: > 50 µM
Induction of CYP1A2 (CYP1A2): no significant induction
